{"source": "ChEMBL document CHEMBL4321878", "about": "“Stereoselective Activity of 1-Propargyl-4-styrylpiperidine-like Analogues That Can Discriminate between Monoamine Oxidase Isoforms A and B” (J Med Chem, 2020)", "key": {"Mus musculus [1]": {"tested_on": "Mus musculus", "test": "Antianxiety activity in Swiss mouse assessed as proportion of time spent in centre at 10 mg/kg, ip measured after 30 mins and monitored for 5 mins by elevated plus maze test relative to control", "format": "functional", "method_in_brief": "(§1)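 Adult male Swiss mice (25–30 g), given hydrochloride salts in 0.9% saline ip 30 min before the elevated plus maze; control mice received saline, with diazepam 1 mg/kg ip as reference. Scored arm entries, open-arm parameters and time in centre. Mice were used once, randomly assigned, and scored by blinded observers between 10:00 and 14:00 h.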"}, "Mus musculus [2]": {"tested_on": "Mus musculus", "test": "Effect on spontaneous locomotor activity in Swiss mouse assessed as change in number of light beam crossings at 10 mg/kg, ip measured after 30 mins and monitored for 5 mins", "format": "ADME, organism-based", "conditions": "in vivo"}, "Mus musculus [3]": {"tested_on": "Mus musculus", "test": "Antianxiety activity in Swiss mouse assessed as number of total arm entries at 10 mg/kg, ip measured after 30 mins and monitored for 5 mins by elevated plus maze test", "format": "functional", "method_in_brief": "as §1"}, "Mus musculus [4]": {"tested_on": "Mus musculus", "test": "Antidepressant-like activity in Swiss mouse assessed as reduction in immobility time at 3 to 10 mg/kg, ip administered as single dose for 30 mins prior to testing measured for last 4 mins of 6 mins test by tail suspension test", "format": "functional, organism-based"}, "SH-SY5Y": {"tested_on": "SH-SY5Y", "test": "Cytotoxicity against human SH-SY5Y cells assessed as reduction in cell viability at 5 to 10 uM measured after 24 hrs by MTS assay", "format": "cell-based", "method_in_brief": "(§2)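 SH-SY5Y human neuroblastoma cells grown in Advanced DMEM with 10% FBS at 37 °C, 5% CO2, and switched to serum-depleted medium before treatment. Compounds (20 mM DMSO stocks) were applied at 5, 10 or 50 μM for 24 h. Viability read by MTS assay.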"}, "[5]": {"test": "Cytotoxicity against human SH-SY5Y cells assessed as cell viability at 50 uM measured after 24 hrs by MTS assay relative to control", "format": "cell-based", "conditions": "read-out: Activity", "method_in_brief": "as §2"}, "Mus musculus [6]": {"tested_on": "Mus musculus", "test": "Ex vivo inhibition of MAOB in Swiss mouse brain homogenates assessed as residual activity at 0.3 mg/kg, ip administered once daily for 10 days measured 30 mins post-last dose using benzylamine as substrate by amplex red reagent-based horseradish peroxidase-coupled fluorescence assay relative to control", "format": "functional"}, "Mus musculus [7]": {"tested_on": "Mus musculus", "test": "Ex vivo inhibition of MAOB in Swiss mouse brain homogenates assessed as residual activity at 0.3 mg/kg, ip measured after 30 mins using benzylamine as substrate by amplex red reagent-based horseradish peroxidase-coupled fluorescence assay relative to control", "format": "functional"}, "Mus musculus [8]": {"tested_on": "Mus musculus", "test": "Effect on behavioral changes in Swiss mouse at 0.3 mg/kg, ip administered […] and monitored for 5 mins by hole-board test", "format": "ADME, organism-based", "conditions": "in vivo"}, "Mus musculus [9]": {"tested_on": "Mus musculus", "test": "Ex vivo inhibition of MAOB in ip dosed Swiss mouse brain homogenates measured after 30 mins using benzylamine as substrate by amplex red reagent-based horseradish peroxidase-coupled fluorescence assay", "format": "functional", "conditions": "0.5 h"}, "Mus musculus [10]": {"tested_on": "Mus musculus", "test": "Ex vivo inhibition of MAOB in Swiss mouse brain homogenates assessed as residual activity at 30 mg/kg, po administered via gavage measured after 90 mins using benzylamine as substrate by amplex red reagent-based horseradish peroxidase-coupled fluorescence assay relative to control", "format": "functional"}, "[11]": {"test": "Toxicity in Swiss mouse assessed as change in behavior at 0.3 mg/kg, ip administered once daily for 10 days measured during compound dosing", "format": "organism-based", "conditions": "in vivo, 240 h"}, "Mus musculus [12]": {"tested_on": "Mus musculus", "test": "Ex vivo inhibition of MAOB in Swiss mouse brain homogenates assessed as residual activity at 60 mg/kg, ip measured after 30 mins using benzylamine as substrate by amplex red reagent-based horseradish peroxidase-coupled fluorescence assay relative to control", "format": "functional", "method_in_brief": "(§3)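 Male Swiss mice (n = 3 per group) received 60 mg/kg ip in 0.9% saline, or saline alone, 30 min before brain homogenate preparation. […] Residual activity reported as mean ± SD, n = 1 in triplicate.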"}, "[13]": {"molecular_target": "T1, Amine oxidase [flavin-containing] B (Mus musculus, UniProt Q8BW75)", "T1 sequence (Q8BW75 whole entry)": "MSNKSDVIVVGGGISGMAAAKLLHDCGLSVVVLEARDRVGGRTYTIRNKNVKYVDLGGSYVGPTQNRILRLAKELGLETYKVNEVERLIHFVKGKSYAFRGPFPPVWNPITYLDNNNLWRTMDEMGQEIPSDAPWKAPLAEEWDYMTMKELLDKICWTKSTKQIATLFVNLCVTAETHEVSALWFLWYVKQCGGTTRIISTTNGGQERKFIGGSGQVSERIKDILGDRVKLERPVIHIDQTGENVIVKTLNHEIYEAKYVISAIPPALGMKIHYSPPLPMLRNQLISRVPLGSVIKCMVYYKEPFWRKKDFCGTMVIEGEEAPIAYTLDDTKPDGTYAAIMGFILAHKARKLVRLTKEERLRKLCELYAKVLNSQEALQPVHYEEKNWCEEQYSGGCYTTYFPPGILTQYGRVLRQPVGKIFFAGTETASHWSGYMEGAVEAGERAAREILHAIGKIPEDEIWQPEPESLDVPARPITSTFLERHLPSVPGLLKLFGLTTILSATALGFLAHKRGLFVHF", "test": "Inhibition of MAOB in Swiss mouse brain homogenates assessed as residual activity at 50 uM using benzylamine as substrate preincubated for 10 mins followed by substrate addition by amplex red reagent-based horseradish peroxidase-coupled fluorescence assay relative to control", "format": "tissue-based", "conditions": "read-out: Activity"}, "Mus musculus [14]": {"tested_on": "Mus musculus", "test": "Ex vivo inhibition of MAOA/MAOB in Swiss mouse brain homogenates assessed as residual activity at 60 mg/kg, ip measured after 30 mins using p-tyramine as substrate by amplex red reagent-based horseradish peroxidase-coupled fluorescence assay relative to control", "format": "functional", "method_in_brief": "as §3"}, "Mus musculus [15]": {"tested_on": "Mus musculus", "test": "Effect on spontaneous locomotor activity in Swiss mouse assessed as change in number of light beam crossings at >10 mg/kg, ip measured after 30 mins and monitored for 5 mins", "format": "ADME, organism-based", "conditions": "in vivo", "method_in_brief": "(§4)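 Male Swiss mice given single ip doses of ≥10 mg/kg in 0.9% saline, tested 30 min later in the hole-board test combined with spontaneous locomotor activity recording.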"}, "[16]": {"test": "Toxicity in Swiss mouse assessed as change in body weight at 0.3 mg/kg, ip administered once daily for 10 days measured during compound dosing", "format": "organism-based", "conditions": "in vivo, 240 h"}, "[17]": {"test": "Chemical stability of the compound in D2O measured incubated for >1 year at room temperature under dark condition by NMR analysis", "format": "physicochemical"}, "Mus musculus [18]": {"tested_on": "Mus musculus", "test": "Effect on spontaneous locomotor activity in Swiss mouse assessed as change in number of light beam crossings at 0.3 mg/kg, ip administered […] and monitored for 5 mins", "format": "ADME, organism-based", "conditions": "in vivo"}, "Mus musculus [19]": {"tested_on": "Mus musculus", "test": "Effect on behavioral changes in Swiss mouse at >10 mg/kg, ip measured after 30 mins and monitored for 5 mins by hole-board test", "format": "ADME, organism-based", "conditions": "in vivo", "method_in_brief": "as §4"}}, "note": "Activity calls are given as the source filed them. The calls are words filed in the database; no cut-off is given here.", "data": [{"smiles": "C#CCN1CCC(/C=C\\c2ccc(F)cc2)CC1.Cl", "values": [{"measurement": "Activity", "setting": "Mus musculus [1]", "value": 13.4, "unit": "%"}, {"measurement": "Activity", "setting": "Mus musculus [2]", "value": "Toxic"}, {"measurement": "Activity", "setting": "Mus musculus [3]", "value": 9.7}, {"measurement": "Activity", "setting": "Mus musculus [4]", "value": "Active"}, {"measurement": "Activity", "setting": "SH-SY5Y", "value": "Non-Toxic"}, {"measurement": "viability at 24 h, 50 µM", "setting": "[5]", "value": "> 80", "unit": "%"}]}, {"smiles": "C#CCN1CCC(CCc2ccc(C(F)(F)F)cc2)CC1.Cl", "values": [{"measurement": "Activity", "setting": "Mus musculus [6]", "value": 28.3, "unit": "%"}, {"measurement": "Activity", "setting": "Mus musculus [7]", "value": 83.4, "unit": "%"}, {"measurement": "Activity", "setting": "Mus musculus [8]", "value": "Toxic"}, {"measurement": "ED50", "setting": "Mus musculus [9]", "value": 1.38, "unit": "mg/kg"}, {"measurement": "Activity", "setting": "Mus musculus [10]", "value": 30.5, "unit": "%"}, {"measurement": "Activity", "setting": "[11]", "value": "Non-Toxic"}, {"measurement": "Activity", "setting": "Mus musculus [12]", "value": 24.3, "unit": "%"}, {"measurement": "Activity", "setting": "SH-SY5Y", "value": "Non-Toxic"}, {"measurement": "activity at 50 µM", "setting": "[13]", "value": -7.7, "unit": "%"}, {"measurement": "Activity", "setting": "Mus musculus [14]", "value": 77.2, "unit": "%"}, {"measurement": "viability at 24 h, 50 µM", "setting": "[5]", "value": "> 80", "unit": "%"}, {"measurement": "Activity", "setting": "Mus musculus [15]", "value": "Toxic"}, {"measurement": "Activity", "setting": "[16]", "value": "Non-Toxic"}, {"measurement": "Stability", "setting": "[17]", "value": "Stable"}, {"measurement": "Activity", "setting": "Mus musculus [18]", "value": "Toxic"}, {"measurement": "Activity", "setting": "Mus musculus [19]", "value": "Toxic"}]}]}
